High-throughput results: PubChem BioAssay, Johns Hopkins Ion Channel Center
Compounds with a hit are over-represented: about 3.5% of the library has one in this group of screens.
RGS4 inh: inhibitors of human RGS4. P49798. HEK293 M3R/RGS4 inducible, Fluo-4 calcium flux; stronger effect = higher value; triggered by carbachol at its EC20. B-score at 10 µM. actives 0.45% (n = 310,000);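 active = B-score, a plate-corrected calcium signal, over three deviations above library mean, with baseline fluorescence within five deviations of library mean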;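 also: RGS4 expression induced by doxycycline in cells with stable M3 receptor; B-score is computed from the integrated fluorescence ratio over baseline after carbachol; higher B-score means a larger calcium signal and so more RGS4 inhibition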
Target sequence (P49798 whole entry, looked up): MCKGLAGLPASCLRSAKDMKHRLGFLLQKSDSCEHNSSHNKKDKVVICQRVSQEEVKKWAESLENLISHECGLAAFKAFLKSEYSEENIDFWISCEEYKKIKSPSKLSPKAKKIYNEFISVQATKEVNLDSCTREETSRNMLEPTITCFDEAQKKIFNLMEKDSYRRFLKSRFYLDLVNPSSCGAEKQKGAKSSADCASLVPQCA
MrgX1 allo act: allosterically activates human MrgX1 receptor signaling; Q96LB2; AID 588675; B-score at 10 µM; actives 0.63% (n = 310,000); MrgX1-HEK293, Fluo-4 calcium flux, FDSS; stronger effect = higher value;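 active = plate-corrected calcium response at least 3 library SD above typical, normal starting fluorescence, not activating the receptor alone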;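 also: compound read alongside a low EC10 to EC30 dose of BAM8-22 agonist; peak minus trough fluorescence over baseline measured at the second addition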
Target sequence (Q96LB2 whole entry, looked up): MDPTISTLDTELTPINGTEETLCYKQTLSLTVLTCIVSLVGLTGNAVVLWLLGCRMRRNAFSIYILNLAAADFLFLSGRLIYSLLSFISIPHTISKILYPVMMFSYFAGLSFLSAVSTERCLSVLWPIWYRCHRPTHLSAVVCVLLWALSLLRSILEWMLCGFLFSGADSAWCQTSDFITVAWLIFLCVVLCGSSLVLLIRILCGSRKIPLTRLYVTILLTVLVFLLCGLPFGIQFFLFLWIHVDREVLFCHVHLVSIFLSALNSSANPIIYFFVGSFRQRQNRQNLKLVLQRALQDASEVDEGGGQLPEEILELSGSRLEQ
MrgX1 ag: agonists of human MrgX1 receptor; B-score at 10 µM; MrgX1-HEK293 cells, Fluo-4 calcium fluorescence, agonist mode; stronger effect = higher value; actives 0.44% (n = 310,000); Q96LB2;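 active = calcium response B-score plate-corrected fluorescence ratio at least 3 library SD, with starting fluorescence B-score inside 5 SD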
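Test system: HEK293 cells stably expressing human MrgX1 receptor; Input: fifteen thousand cells per well; Dosing: compound delivered in addition one of three; Schedule: overnight seeding, then 1 h dark dye loading; Technique: Fluo-4 NW calcium fluorescence; Measure: B-scored fluorescence response ratio; Controls: positive and negative controls per plate.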
RGS4 pot: potentiators or activators of RGS4. HEK293 M3R/inducible RGS4, carbachol calcium flux Fluo4; stronger effect = lower value. B-score at 10 µM. actives 0.92% (n = 310,000). AID 463111;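 active = B-score of the integrated calcium signal more than 4 SD below the library mean, with starting fluorescence not abnormally high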;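 also: negative B-score means reduced calcium response which marks RGS4 activation or potentiation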
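Detection: kinetic calcium fluorescence imaging with Fluo4-AM dye, 2 µM / Material: HEK293 cells with stable M3R and inducible RGS4 / Schedule: recording 10 s baseline at 1 Hz, 100 s post-agonist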
MrgX1 antagonist: human MrgX1 receptor antagonism, primary screen; B-score at 10 µM; MRGX1-HEK293 calcium flux, Fluo-4, BAM8-22 antagonism; stronger effect = lower value; actives 1.3% (n = 310,000); Q96LB2;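 active = calcium-response B-score plate-corrected more than 3 library SD below zero, starting fluorescence within 5 deviations, no agonist response on first addition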;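 also: peak minus trough fluorescence over baseline after final BAM8-22 challenge near maximal dose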
MrgX1 allo conf: human MrgX1 positive allosteric modulation, re-confirmation; actives 13% (n = 1,200); shares compounds with MrgX1 allo act; AID 602413; MrgX1-HEK293, Fluo-4 calcium fluorescence, FDSS; activation (ratio percentage), % at 10 µM;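 active = ratio at least 3 SD above the weak peptide control, stable starting fluorescence, no direct agonism earlier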;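 also: compound followed by low BAM8-22 agonist challenge near EC20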
HEK293 Ca flux: MrgX1 antagonist counter-screen hit in parental HEK293 cells; shares compounds with MrgX1 antagonist; Fluo-4 calcium fluorescence, FDSS; fluorescence ratio F(max-min)/F0 at 10 µM; actives 2% (n = 4,000); AID 624111;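 active = duplicate-averaged calcium fluorescence ratio at least three times the standard deviation of buffer wells, a nonspecific response in parental cells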
HEK293 Ca counter: counter-screen for MrgX1 allosteric activators: effect in parental HEK293 cells; fluorescence ratio F(max-min)/F0 at 10 µM; shares compounds with MrgX1 antagonist; parental HEK293 calcium flux, Fluo-4 fluorescence ratio; stronger effect = higher value; AID 624114; actives 0.4% (n = 4,000);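 active = calcium fluorescence ratio, averaged over duplicates, at least 3 SD of the buffer-well ratio, meaning a nonspecific response in receptor-free cells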;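 also: untransfected parental HEK293 lacking MrgX1 used as counterscreen for MrgX1 allosteric activators; fluorescence change taken during the second addition on a kinetic imager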
HEK293 Ca cntr2: activity in parental HEK293 cells lacking MrgX1 receptor | shares compounds with MrgX1 antagonist | Fluo-4 calcium fluorescence (FDSS); stronger effect = higher value | fluorescence ratio F(max-min)/F0 at 10 µM | actives 8.7% (n = 4,000) | AID 624115;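 active = calcium fluorescence ratio at least three times the spread of buffer wells, meaning a non-specific response in parental cells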
* = called active by the depositor; i = inactive; . = not tested or not shown.

SMILES	RGS4 inh	MrgX1 allo act	MrgX1 ag	RGS4 pot	MrgX1 antagonist	MrgX1 allo conf	HEK293 Ca flux	HEK293 Ca counter	HEK293 Ca cntr2
Cc1cc(C(=O)NCc2ccccc2Cl)n(-c2ccccc2)n1	i	9.3*	i	i	i	i	i	i	i
Cc1ccc(S(=O)(=O)N2CCCOC2CNC(=O)C(=O)NCc2ccco2)cc1 (centres undefined)	i	i	i	i	i	.	.	.	.
O=C(Nc1ccccc1Cl)C1C2CCC3C(CCC21)C3(Cl)Cl (centres undefined)	i	i	i	i	i	.	.	.	.
CC1CCCC(NC(=O)Cn2cc3c(n2)CCCCC3)C1C (centres undefined)	i	6.5*	i	i	i	i	i	i	i
Cc1ccc2c(c1)c(C1=c3ccccc3=NC1=O)c(O)n2C	i	i	i	i	i	.	.	.	.
Cc1ccccc1OCC(=O)Nc1ccccc1N1CCOCC1	i	6.8*	i	i	i	i	i	i	i
CN(Cc1ccccc1F)C(=O)c1sccc1-c1ccccc1	i	i	i	i	i	.	.	.	.
O=C(CSc1nnc(CNC(=O)c2ccccc2F)o1)NC1CCCCC1	i	6.5*	i	i	i	i	i	i	i
OC(CC#CCN1CCOCC1)(c1ccccc1)c1ccccc1	i	i	i	i	i	.	.	.	.
CN(C)S(=O)(=O)c1cccc(NC(=O)c2c[nH]c3ccccc23)c1	i	9.9*	i	i	i	i	i	i	i
COc1ccccc1CCNC(=O)CSc1ccc(-c2cccs2)nn1	i	7.9*	i	i	i	i	i	i	i
Cc1cnn(-c2cc(Oc3ccccc3)ncn2)c1	i	8.8*	i	i	i	i	i	i	i
COc1ccc(NC(=O)C2CCC(=O)N2S(=O)(=O)c2ccc(C)cc2)cc1Cl (centres undefined)	i	i	i	i	i	.	.	.	.
O=c1[nH]c(Nc2ccccc2)cc2ccccc12	i	19*	i	i	i	34%*	i	i	i
O=C(O)c1cccc(Nc2ccnc(Nc3cccc(C(=O)O)c3)n2)c1	i	i	i	i	i	.	.	.	.
Cc1cccc(C2(c3cccc(C)c3)CC2C(=O)Nc2ccc([N+](=O)[O-])cc2O)c1 (centres undefined)	i	i	i	i	i	.	.	.	.
O=C(O)CC(NC(=O)OCc1ccccc1)c1ccccc1 (centres undefined)	i	i	i	i	i	.	.	.	.
COc1ccc(NC(C)=O)cc1CNC(=O)COc1ccccc1C(=O)Nc1cccc(C)c1C	i	i	i	i	i	.	.	.	.
Cc1ccccc1CS(=O)(=O)Cc1ccc(C(=O)NC2CCCCC2)o1	i	i	i	i	i	.	.	.	.
CN(C)S(=O)(=O)c1ccc(Cl)c(NC(=O)COC(=O)CN2C(=O)C3CCCCC3C2=O)c1 (centres undefined)	i	9*	i	i	i	i	i	i	i
COc1ccc2[nH]cc(C(=O)CCl)c2c1	i	21*	i	i	i	i	i	i	i
CC(=O)Nc1ccc(NC(=O)c2ccccc2CCc2ccccc2)cc1	i	15*	i	i	i	i	i	i	i
O=C(NCc1ccccc1F)c1ccc(S(=O)(=O)Nc2cccc(C(F)(F)F)c2)cc1	i	i	i	i	i	.	.	.	.
O=C(Cc1ccc2c(c1)CCCC2)Nc1ccccc1Br	i	7.3*	i	i	i	i	i	i	i
O=C(c1cc(-c2cccc(Cl)c2)on1)N1CCCCCC1	i	12*	i	i	i	i	i	i	i
SMILES	RGS4 inh	MrgX1 allo act	MrgX1 ag	RGS4 pot	MrgX1 antagonist	MrgX1 allo conf	HEK293 Ca flux	HEK293 Ca counter	HEK293 Ca cntr2
O=C(CSc1ccc(-c2ccc(Cl)cc2)nn1)N1CCCc2ccccc21	i	i	i	i	i	.	.	.	.
CCc1cc2c(N3CCCCC3)ncnc2s1	i	11*	i	i	i	i	i	i	i
CC(NC(=O)c1ccccc1)C(c1cccs1)N1CCOCC1 (centres undefined)	i	i	i	i	i	.	.	.	.
Cc1ccc(NC(=O)C2C3/C=C\CCCCC32)cc1 (centres undefined)	i	i	i	i	i	.	.	.	.
Cc1ccc(S(=O)(=O)NC(C)(C)CN2CCCCC2)cc1	i	i	i	i	i	.	.	.	.
COc1ccc(C)cc1NC(=O)C1CCN(S(=O)(=O)c2ccc3c(c2)NC(=O)CO3)CC1	i	7.6*	i	i	i	i	i	i	i
COc1ccc(/C=C/C(=O)Nc2ccc(OC)cc2[N+](=O)[O-])cc1	i	i	i	i	i	.	.	.	.
CC1CC(C)CN(C2CCCCC2NS(=O)(=O)c2ccc(Cl)cc2)C1 (centres undefined)	i	8.2*	i	i	i	i	i	i	i
c1ccc(Sc2ncnc3ccccc23)cc1	i	18*	i	i	i	28%*	i	i	i
Cc1ccc(/C(C#N)=C\c2ccc(N3CCOCC3)o2)cc1	i	i	i	i	i	.	.	.	.
O=C(Oc1ccnc2cc(Cl)ccc12)N1CCCCCC1	i	15*	i	i	i	i	i	i	i
COc1ccc(C(C)=O)cc1Cn1cnc2c(cnn2C)c1=O	i	11*	i	i	i	i	i	i	i
CC1(C)CC(=O)C=C(c2ccc3[nH]ccc3c2)C1	i	i	i	i	i	.	.	.	.
Nc1ccc(C(=O)O)c(O)c1	i	i	i	i	i	.	.	.	.
O=C(CSc1nncc(=O)[nH]1)NC1CCCCC1	i	i	i	i	i	.	.	.	.
COc1cccc(CNc2ccc(Br)cn2)c1O	i	12*	i	i	i	i	i	i	i
CCOc1cc(S(=O)(=O)NCCCN2CCOCC2)ccc1F	i	i	i	i	i	.	.	.	.
